Values after ≈ are worked out from the molar mass of the structure shown. Active and inactive are the calls of the source. No cut-off for these calls is given here.
Key:
[1] = In vitro cytotoxicity of compound was tested against 9KB cells.; type: functional; conditions: Homo sapiens, read-out: ED50 (the source's name)
In short: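 Cytotoxicity against KB (9KB) cells was run in vitro at Research Triangle Institute under standard protocols. Potency is expressed as ED50 in μg/mL.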

P388 [2] = assay: Lowest toxicity was observed at this dose against P-388 leukemia cells; type: functional, Mus musculus
In short: (§1)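 In vivo P-388 lymphocytic leukemia (PS) assay run by National Cancer Institute contractors under standard protocols. Compounds were dosed over a range in mg/kg, and activity is reported as % T/C (treated vs control). The optimal dose and the lowest toxic dose were taken from the dose series, and a therapeutic index was tabulated from them.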

P388 [3] = assay: This is the dose at which optimal activity was observed against P-388 leukemia cells; type: functional, Mus musculus; in short: as §1
P388 [4] = assay: Antileukemic activity against P-388 leukemia cells was measured at given dose range; type: functional, Mus musculus; in short: as §1
[5] = Therapeutic index was measured on P-388 leukemia cells.; conditions: mouse, read-out: Therapeutic index; in short: as §1
Mus musculus [6] = assay: Optimal activity expressed as percentage treated to that of control was measured in vivo against P-388 leukemia cells; type: functional; in short: as §1
Mus musculus [7] = assay: Optimal activity expressed as percentage treated to that of control was measured in vivo against P-388 leukemia cells; NA means inactive; type: functional, organism-based; in short: as §1
[8] = Therapeutic index was measured on P-388 leukemia cells; conditions: mouse, read-out: Therapeutic index; in short: as §1
[9] = Therapeutic index was measured on P-388 leukemia cells against P-388 leukemia cells; type: organism-based; conditions: mouse, read-out: Therapeutic index; in short: as §1

Row | SMILES | EC50 [1] | Dose (P388 [2]) | Dose (P388 [3]) | Dose range (P388 [4]) | selectivity ratio [5] | T/C (Mus musculus [6]) | T/C (Mus musculus [7]) | selectivity ratio [8] | selectivity ratio [9]
1 | CCC1(O)C(=O)OCc2c1cc1n(c2=O)Cc2cc3ccccc3nc2-1 (stereo unspecified) | 0.1 µg/mL (≈ 0.287 µM) | 16 mg/kg | 8 mg/kg | 16 mg/kg | 8 | 222% | – | – | –
2 | CC[C@@]1(O)C(=O)OCc2c1cc1n(c2=O)Cc2cc3cc(O)ccc3nc2-1 [HYDROXYCAMPTOTHECIN] | 0.02 µg/mL (≈ 0.0549 µM) | 8 mg/kg | 4 mg/kg | 8 mg/kg | 8 | 314% | – | – | –
3 | CC[C@@]1(O)C(=O)OCc2c1cc1n(c2=O)Cc2cc3cc(OCC(=O)[O-])ccc3nc2-1.[Na+] | > 1 µg/mL | – | – | 32 mg/kg | – | – | inactive | – | –
4 | CC[C@@]1(O)C(=O)OCc2c1cc1n(c2=O)Cc2cc3ccccc3nc2-1 [CAMPTOTHECIN] | – | 8 mg/kg | 4 mg/kg | 8 mg/kg | – | 197% | – | 8 | –
5 | CC[C@@](O)(C(=O)[O-])c1cc2n(c(=O)c1CO)Cc1cc3ccccc3nc1-2.[Na+] | – | 80 mg/kg | 40 mg/kg | 8 mg/kg | 4 | 212% | – | – | –
6 | CC[C@@]1(O)C(=O)OCc2c1cc1n(c2=O)Cc2cc3cc(OC)ccc3nc2-1 | 0.02 µg/mL (≈ 0.0529 µM) | 1 mg/kg | 0.5 mg/kg | 4 mg/kg | 1 | 145% | – | – | –
7 | CCCC1(O)C(=O)OCc2c1cc1n(c2=O)Cc2cc3cccnc3nc2-1 (stereo unspecified) | – | – | 32 mg/kg | 32 mg/kg | – | 175% | – | – | 2
8 | COCCC1(O)C(=O)OCc2c1cc1n(c2=O)Cc2cc3ccccc3nc2-1 (stereo unspecified) | 0.2 µg/mL (≈ 0.529 µM) | 8 mg/kg | 4 mg/kg | 8 mg/kg | 2 | 160% | – | – | –
9 | CCN(CC)CCOc1ccc2nc3c(cc2c1)Cn1c-3cc2c(c1=O)COC(=O)[C@]2(O)CC.Cl | > 1 µg/mL | – | 32 mg/kg | 32 mg/kg | – | 234% | – | – | 16
10 | CCC1(O)C(=O)OCc2c1cc1n(c2=O)Cc2cc3cc4ccccc4cc3nc2-1 (stereo unspecified) | 0.2 µg/mL (≈ 0.502 µM) | – | 16 mg/kg | 32 mg/kg | – | 198% | – | – | 4

Reference: ChEMBL document CHEMBL1121610, “Plant antitumor agents. 18. Synthesis and biological activity of camptothecin analogues” (J Med Chem, 1980)
